Activity calls are given as the source filed them. The rule behind the calls is not given here.

Test [1] has as its system Vibrio cholerae. Put plainly: Inhibition of Vibrio cholerae recombinant MARTX toxin (3391-3650) cysteine protease domain autoprocessing assessed as reduction of GTPgamma-S-induced activation of protease activity at 100 uM after 15 mins by Coomassie staining based SDS-PAGE method. The procedure, abridged:
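His6-tagged CPD (aa 3391–3650, 1 µM) in 60 mM NaCl, 20 mM Tris pH 7.5, 250 mM sucrose was preincubated with 100 µM inhibitor (30 min at room temperature per Methods; 15 min per legend). GTPγS was then added to 200 µM final to trigger autoprocessing, 2 h at 37°C. Read-out was 15% SDS-PAGE with Coomassie staining. Screen run in triplicate; hits confirmed in a secondary screen.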

The subject of test [2] is Vibrio cholerae. Put plainly: Inhibition of Vibrio cholerae recombinant MARTX toxin (3391-3650) cysteine protease domain autoprocessing assessed as concentration of InsP6 required to activate half maximal cleavage of the enzyme at 10 uM by Coomassie staining based SDS-PAGE method. The procedure, abridged:
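N-terminally His6-tagged CPD (aa 3391–3650, 1 µM) in 60 mM NaCl, 20 mM Tris pH 7.5, 250 mM sucrose was pretreated with 10 µM inhibitor for 30 min at room temperature. InsP6 was added across a concentration range, followed by 1 h at 37°C. Samples were run on SDS-PAGE with Coomassie staining and densitometry. Cleaved/total fraction was plotted against InsP6 and fitted with a Michaelis-Menten function to give AC50(I). Triplicates.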

The subject of test [3] is Vibrio cholerae. Put plainly: Inhibition of MARTX toxin cysteine protease domain autoprocessing at Leu3099 residue in wild type Vibrio cholerae at >50 uM by Western blot. In a few lines: (§1)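 Culture supernatants were TCA-precipitated and resolved by SDS-PAGE. Western blot with a polyclonal anti-CPD antibody read out MARTX_Vc processing, seen as accumulation of unprocessed toxin (~460 kDa) compared with untreated wild-type supernatants.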
A general note: A western blot detects proteins with antibodies after separation by electrophoresis.

Test [4] concerns HFF. Put plainly: Inhibition of MARTX toxin cysteine protease domain autoprocessing in Vibrio cholerae assessed as assessed as reduction in actin cross linking in HFF cells exposed to Vibrio cholerae supernatants pretreated at 50 uM for 15 mins by Western blot. The class given is cell-based.
In test [5] the test system is Vibrio cholerae. Description: Inhibition of MARTX toxin cysteine protease domain autoprocessing at Leu3441 residue in wild type Vibrio cholerae at 100 uM by Western blot. In a few lines:
as §1

For test [6], the system named is Vibrio cholerae. Put plainly: Inhibition of MARTX toxin cysteine protease domain autoprocessing in wild type Vibrio cholerae by Western blot. In a few lines: as §1
Test [7] deals with HFF. Put plainly: Inhibition of Vibrio cholerae MARTX toxin cysteine protease domain autoprocessing assessed as assessed as reduction in actin cross linking in HFF cells at 50 uM pretreated for 15 before Vibrio cholerae supernatants addition by Western blot. The class given is cell-based.

For `Cc1cccc(C)c1C(=O)OCC(=O)[C@H](CC(C)C)NC(=O)[C@H](C)NC(=O)OCc1ccccc1`, the inhibition entry in the test with Vibrio cholerae [1] was “Active”. In the test with Vibrio cholerae [2], the Activity came out at 187 nM.
Consider `CCOC(=O)[C@H]1O[C@@H]1C(=O)N(CC(C)C)NC(=O)[C@H](CC(C)C)NC(=O)[C@H](CC(C)C)NC(=O)OCc1ccccc1` (stereo in doubt; 7), for which the inhibition result in the test on Vibrio cholerae [3], in the test on Vibrio cholerae [1], with HFF [4] and with HFF [7] was “Active” in each case. Besides, in the test with Vibrio cholerae [5], the inhibition result was “inactive”. In the test on Vibrio cholerae [6], the inhibition entry was “Dose-dependent effect”. In the test on Vibrio cholerae [2], the Activity was found to be 457 nM.
On to `CCOC(=O)[C@H]1O[C@@H]1C(=O)N(CC(C)C)NC(=O)[C@H](CC(C)C)NC(=O)[C@H](CC(C)C)NC(=O)OCc1ccccc1` (stereo in doubt; 9), for which, in the test on Vibrio cholerae [1], the inhibition result is “Active”. The Activity in the test with Vibrio cholerae [2] turned out to be 74 nM.
Taken in the same sequence, the figures for `CCOC(=O)[C@@H]1O[C@H]1C(=O)N(CC(C)C)NC(=O)OCc1ccccc1` (relative stereo) were “Active” and 1.1 nM.
With `CCOC(=O)[C@@H]1O[C@H]1C(=O)N(CC(C)C)NC(=O)[C@H](CC(C)C)NC(=O)[C@H](CC(C)C)NC(=O)OCc1ccccc1`, the inhibition result in the test with Vibrio cholerae [1] was “Active”. In the test on Vibrio cholerae [2], the Activity amounted to 5.2 nM.
Turning to `CC(C)C[C@H](NC(=O)OCc1ccccc1)C(=O)N[C@@H](CC(C)C)C(=O)NN(CC(C)C)C(=O)[C@H]1O[C@@H]1C(=O)O`, the inhibition result in the test on Vibrio cholerae [1] was “Active”. Besides, the Activity with Vibrio cholerae [2] was 158 nM.
Turning to `Cc1cccc(C)c1C(=O)OCC(=O)[C@H](CC(C)C)NC(=O)[C@H](C)NC(=O)[C@H](CCC(=O)O)NC(=O)OCc1ccccc1`, the inhibition result in the test with Vibrio cholerae [3], with Vibrio cholerae [1] and with HFF [4] was “Active” each time. The inhibition entry in the test with Vibrio cholerae [5] and with HFF [7] was “inactive” throughout. Moreover, the inhibition result with Vibrio cholerae [6] is “Dose-dependent effect”. Further, in the test with Vibrio cholerae [2], the Activity amounted to 529 nM.
`CCOC(=O)[C@H]1O[C@@H]1C(=O)N(CC(C)C)NC(=O)[C@H](CC(C)C)NC(C)=O`: the inhibition result with Vibrio cholerae [1] was “Active”. In the test with Vibrio cholerae [2], the Activity was 21 nM.
Regarding `CCOC(=O)[C@H]1O[C@@H]1C(=O)N(CC(C)C)NC(=O)[C@H](CC(C)C)NC(=O)OCc1ccccc1`, the inhibition entry in the test with Vibrio cholerae [1] is “Active”. Moreover, the Activity in the test with Vibrio cholerae [2] came out at 11 nM.
For `Cc1cccc(C)c1C(=O)OCC(=O)[C@H](CC(C)C)NC(=O)[C@H](C)NC(=O)[C@H](CCC(=O)O)NC(=O)[C@H](CCCCN)NC(=O)OCc1ccccc1`, in that order: “Active” and 290 nM.

The values above are taken from ChEMBL document CHEMBL1212721, “Mechanistic and structural insights into the proteolytic activation of Vibrio cholerae MARTX toxin” (Nat Chem Biol, 2009).
